PLK1 PBD inh – inhibitors of human Plk1 polo box domain binding | Plk1 PBD phosphopeptide binding, fluorescence polarization | AID 693 | inhibition, %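 (tested at about 20 µM)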 | 97,000 tested, 0.13% active | P53350; in the data active means inhibition above about 34%, passing the limit was not always enough
EphB4 ephrin blk – EphB4-ephrin-B2 interaction antagonism | P54760 | EphB4 LBD / TNYL-RAW-Alexa532 peptide, fluorescence polarization | inhibition, % at 7 µM | 97,000 tested, 0.15% active | AID 720;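 active means inhibition above the screen-wide mean inhibition plus 3 SD, cut at about 15% in these data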;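 further: 0% = DMSO wells and 100% = excess unlabeled TNYL-RAW peptide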
Target sequence (P54760 whole entry, looked up, the tested form may be a part): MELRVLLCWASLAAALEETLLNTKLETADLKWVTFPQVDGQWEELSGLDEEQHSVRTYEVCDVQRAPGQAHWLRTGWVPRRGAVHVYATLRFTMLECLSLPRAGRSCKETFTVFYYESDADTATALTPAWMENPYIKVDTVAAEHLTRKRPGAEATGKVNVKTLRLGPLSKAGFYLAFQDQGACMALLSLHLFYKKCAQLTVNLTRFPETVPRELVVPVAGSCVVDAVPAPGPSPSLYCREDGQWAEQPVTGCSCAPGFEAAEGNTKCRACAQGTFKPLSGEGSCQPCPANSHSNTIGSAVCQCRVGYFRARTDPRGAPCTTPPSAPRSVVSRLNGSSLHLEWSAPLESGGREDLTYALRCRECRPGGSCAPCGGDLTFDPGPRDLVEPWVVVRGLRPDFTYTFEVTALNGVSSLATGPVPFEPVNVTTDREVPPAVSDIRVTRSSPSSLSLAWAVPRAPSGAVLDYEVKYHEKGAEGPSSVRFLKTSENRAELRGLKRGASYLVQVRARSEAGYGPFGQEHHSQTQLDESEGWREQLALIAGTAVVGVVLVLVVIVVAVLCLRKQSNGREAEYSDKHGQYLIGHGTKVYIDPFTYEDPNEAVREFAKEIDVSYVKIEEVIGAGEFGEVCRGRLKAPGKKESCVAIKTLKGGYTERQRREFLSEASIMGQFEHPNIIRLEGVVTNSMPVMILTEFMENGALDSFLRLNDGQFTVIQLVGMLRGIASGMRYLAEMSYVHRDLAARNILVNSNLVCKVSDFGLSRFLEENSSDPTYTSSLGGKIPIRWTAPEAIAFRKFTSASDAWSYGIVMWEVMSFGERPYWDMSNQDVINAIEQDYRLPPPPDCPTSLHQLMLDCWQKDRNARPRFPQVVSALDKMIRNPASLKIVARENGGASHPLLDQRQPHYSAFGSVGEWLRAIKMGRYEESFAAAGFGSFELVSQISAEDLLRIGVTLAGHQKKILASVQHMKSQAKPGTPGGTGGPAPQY
HIV Rev-RRE inh – inhibitors of HIV-1 Rev-RRE RNA interaction; Rev peptide-RRE RNA binding, FRET; inhibition, % at 8 µM; 97,000 tested, 0.79% active; AID 704;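 active means inhibition above the screen-wide mean plus 3 SD, cut at about 35% in these data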;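 further: 0% = median DMSO wells and 100% = median Neomycin B control wells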
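assay system = Cy5-tagged RRE RNA duplex with fluorescein-tagged Rev peptide | incubation = 5 + 15 min at 25 °C | also added = labelled Rev peptide | measure = % inhibition of FRET ratio versus controls | benchmarks = DMSO wells as 0% and neomycin B wells as 100% inhibition | measured by = FRET fluorescence readout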
PostGolgi ctrl – inhibits growth of the yeast control strain; efflux-deficient yeast background strain, growth absorbance A615, 16 h; inhibition, % at 10 µM; 98,000 tested, 5% active; AID 738
PLK1 inh – blocks human PLK1 kinase activity; P53350; recombinant PLK1 kinase, TR-FRET peptide phosphorylation; inhibition, % at 10 µM; 97,000 tested, 0.53% active;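 active means inhibition of 50% or more in the single-concentration screen; inactive means inhibition below 50%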;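 further: 0% = DMSO max control and 100% = H-89 dihydrochloride min control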
PostGolgi yeast – growth inhibition of a yeast mutant, post-Golgi transport screen; post-Golgi transport phenotypic cell assay; inhibition, % at 10 µM; 98,000 tested, 0.9% active;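 further: yeast cells grown in 1536-well plates; yeast grown about 18 h at 30C before absorbance read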
Starred values were filed as active, the others as inactive; nt = no result shown; [ ] = dose if it differs, or a comment. Compounds with a hit are over-represented: about 6.4% of the library has one in this group of screens. Unless noted, no stated cut-off is given here; in the data, active means inhibition above about 30%; inactive means the rest.

SMILES	PLK1 PBD inh	EphB4 ephrin blk	HIV Rev-RRE inh	PostGolgi ctrl	PLK1 inh	PostGolgi yeast
Cc1[nH]c(=O)[nH]c(=O)c1S(=O)(=O)NCC12CC3CC(CC(C3)C1)C2	nt	nt	nt	43*	nt	-2
COc1cc(NC(=O)NCCN2CCN(c3ccc(Cl)cc3)CC2)ccc1C	-22	0	2	0	-3	15
COc1ccc(C2(C(=O)NC3CCCCC3)CCOCC2)cc1OC	-7	0	3	30	1	0
CC(=O)N(CCC(Cc1ccccc1)c1ccc2c(c1)OCO2)Cc1ccccc1F (centres undefined)	-30	-2	2	36*	-13	-10
O=C(c1sc2ccccc2c1Cl)N1CCN(c2ccc(F)cc2)CC1	-7	2	5	45*	-1	7
COc1ccc(C(=O)/C=C/c2ccccc2C(F)(F)F)cc1	-18	0	22	15	-8	4
O=[N+]([O-])c1ccc(N/N=C/c2cn(-c3ccccc3)nc2-c2ccccc2)cc1	-27	-11	64*	29	-18	-6
CC(NS(=O)(=O)c1ccccc1)C(c1cccs1)N1CCN(c2ccccc2)CC1 (centres undefined)	-4	2	7	39*	1	-5
Cc1ccc2nc(SCC(=O)c3cc(C)n(C)c3C)[nH]c2c1	11	3	-5	33*	2	1
COc1cc2c(C#N)c(N3CCc4ccccc4C3)nc(N)c2c(N)n1	-11	-10	21	77*	-15	27
CC1(C)[N+]([O-])=C2C(=[N+]([O-])C1(C)C)c1ccccc1/C2=N\O	-12	1	7	3	-6	-7
O=c1c2ccccc2c(C=NCCc2ccccc2)c(O)n1Cc1ccccc1	-4	4	8	10	-10	11
c1ccc(Nc2cc(-c3ccccc3)nc3ncnn23)cc1	-4	-11	1	15	-6	93*
COC(=O)C1=C(C)N(C)C(C)=C(C(=O)OC)C1c1ccncc1	12	2	1	12	-11	2
O=C(NCc1ccco1)c1sc(=S)n2c1[nH]c(=O)c1ccccc12	13	1	1	32*	8	-7
COc1ccc(-c2c(C#N)c(N)nc3c2CCc2ccccc2-3)cc1OC	-39	-4	12	44*	-11	-1
CCOC(=O)c1cc(C(=O)c2cccs2)n2ccc(C(C)=O)cc12	3	8	6	82*	-6	1
CC(C)Cn1c(-c2ccc(Cl)cc2)cnc1SCC(=O)N1CCOCC1	-1	-2	3	22	-17	-2
CC1=CC(C)C2(CO)COC(c3ccccc3O)C1C2C (centres undefined)	-3	6	12	5	-11	1
CCN1CCN(Cc2c(O)c(Cl)cc3c(C)cc(=O)oc23)CC1	-1	13	11	2	-4	-18
O=C(CSc1nc(Cc2ccccc2)nc2ccccc12)Nc1nc2c(s1)CCCC2	10	-5	2	40*	-12	13
COc1ccc(CCCNC(=O)CC#N)cc1OC	-15	-2	1	-2	-7	-7
CC1Cc2ccccc2N1C(=O)CN1C(=O)C(=O)N(Cc2ccccc2)C1=O (centres undefined)	-22	7	1	-14	-10	-8
Cn1c(C(=O)N2CCN(c3cccc(C(F)(F)F)c3)CC2)cc2sccc21	nt	nt	nt	48*	nt	4
CCOC(=O)C1=C(c2ccccc2)Nc2c(c(=O)n(C)c(=O)n2C)C1c1ccc(O)c(OC)c1 (centres undefined)	-1	5	2	14	-8	0
SMILES	PLK1 PBD inh	EphB4 ephrin blk	HIV Rev-RRE inh	PostGolgi ctrl	PLK1 inh	PostGolgi yeast
O=C(NC(Cc1ccccc1)c1nc2ccccc2[nH]1)C1CC(=O)N(c2ccc3c(c2)OCCO3)C1 (centres undefined)	-14	15*	0	-7	0	3
O=C(NCCc1ccccc1F)C(=O)Nc1nccs1	-12	-7	1	30*	-9	-11
COc1ccc(C(=O)CC(Nc2ccc([N+](=O)[O-])cc2)c2ccc(Cl)cc2)cc1 (centres undefined)	-7	-6	6	15	-3	-9
CC(C)(C)OC(=O)NCCCCCc1nnc(SCC(=O)Nc2cccc(Cl)c2)o1	-6	6	10	11	5	4
COc1ccccc1N(C(=O)NCc1ccccc1)C1=NCC(C)S1 (centres undefined)	11	6	9	48*	10	-4
O=C(NC1CCCCC1)c1ccc(Cn2cc(Cl)cn2)cc1	12	4	-6	11	6	0
